This passage reports cytotoxicity results from ChEMBL document CHEMBL4513216, “Probing the Open Global Health Chemical Diversity Library for Multistage-Active Starting Points for Next-Generation Antimalarials” (ACS Infect Dis, 2020).

SMILES strings stand for the structures.

This data set can be described thus: Toxicity liver stage against HepG2, at 10uM. The arrangement: test concentration 10 uM, cell line HepG2-A16-CD81EGFP. The class given is cell-based. The conditions noted are these: human, HepG2-A16-CD81EGFP cells; read-out: INHIBITION
The method, boiled down:
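Uninfected HepG2-A16-CD81EGFP cells, 3 × 10^3 per well, 1536-well, plated on prespotted compound at 10 μM final, parasite-free screening media added to match infected plates; puromycin 10 μM positive, DMSO 0.5% negative; run in parallel with 48 h PbLuc assay at 37 °C, 5% CO2; viability by CellTiter-Glo luminescence, normalized to controls.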
Take `CC(=O)N1CC2(CCN(C(=O)C3CC3)CC2)c2cc(C)ccc21`: the cytotoxicity at 10 µM was 9.94%.
In the case of `O=C([C@H]1COC[C@H]2CN(C3CCOCC3)C[C@H]21)N1CCCCO1` it was 5.22%; in that of `Cc1ccccc1OCC(O)CN1CCC(Cn2cccn2)CC1` (stereo unspecified), -0.972%.
In the case of `COc1nccc(N2CC[C@@H](N3CCCCCC3)[C@H](O)C2)c1C#N` it was -152%.
In the case of `CN(C)CC1CN(Cc2csc(C3CCCC3)n2)CCO1` (stereo unspecified) it was -7.32%; in that of `Cn1nccc1-c1ncc2c(c1C(=O)O)CCN(Cc1ccccc1)C2`, 9.97%; in that of `CCc1ccccc1OC1CN(CC2CCOC2)C1` (stereo unspecified), -25.2%.
Turning to `COc1cc(OC)c(C2Nc3cc(Cl)ccc3C3=NCCN32)cc1OC` (stereo unspecified), the cytotoxicity at 10 µM was -3.14%.
On to `Cc1nc(CNC(=O)N(CCCO)C2CCc3ccccc32)oc1C` (stereo unspecified), for which the cytotoxicity at 10 µM was -13.5%.
In the case of `CCc1ocnc1C(=O)Nc1ccc2ccn(CCN(C)C)c2c1`, the cytotoxicity at 10 µM came out at 4.81%.
Regarding `CS(=O)(=O)NCC1CCCN(Cc2ccccc2F)C1` (stereo unspecified), the cytotoxicity at 10 µM was -3.65%.
In the case of `CC(=O)Nc1nc(C(=O)N2CCC(Nc3cccnn3)CC2)cs1` it was -4.67%; in that of `COc1cc(N2CC[C@@H]3[C@@H](CC2)OCCN3CC2CC2)ncn1`, -107%.
In the case of `COc1ccc2c(ccn2CCC(=O)NCCC(=O)O)c1` it was 6.81%; in that of `Cn1ccnc1C(=O)N1CCC(Cn2cc(-c3ccsc3)nn2)CC1`, -6.46%.
On to `Cc1ccc(=O)n(Cc2nc(C(C)OCC(C)C)no2)n1` (stereo unspecified), for which the cytotoxicity at 10 µM was -3.21%.
In the case of `O=C(C1CCC2(CCN(CC3CCOCC3)CC2)O1)N1CCCC1` (stereo unspecified) it was 1.91%; in that of `CO[C@@]1(C)C[C@@H](O)C12CCN(C(=O)c1ccccc1C(C)=O)CC2`, 3.51%.
In the case of `COCC(C)(C#N)NC(=O)c1cn(-c2cccc(Cl)c2F)nn1` (stereo unspecified) it was 0.472%; in that of `COCCN1CCN(CC(=O)N(C)Cc2cccc(F)c2)CC1C` (stereo unspecified), -151%.
In the case of `CCOCCCNC(=O)c1cc(C(C)C)nc(N2CCCCCC2)n1`, the cytotoxicity at 10 µM is 8.53%.
With `COc1ccc(OCCN(C)Cc2nc3c(cnn3C)c(=O)[nH]2)cc1`, the cytotoxicity at 10 µM is -4.03%.
Take `O=C(c1cccnc1)N1Cc2[nH]nc(COCCO)c2C1`: the cytotoxicity at 10 µM came to 13.3%.
In the case of `O=C(O)c1ccn(-c2ccccc2NS(=O)(=O)c2ccccc2)n1`, the cytotoxicity at 10 µM was 23%.
Take `CC(C)NC(=O)N1CCN(C(=O)C(C)C)CC2(CC(=O)N(C)C2)C1` (stereo unspecified): the cytotoxicity at 10 µM was -0.704%.
Regarding `O=C(CCC(=O)NCc1cccc(Br)c1)NCCN1CCCC1`, the cytotoxicity at 10 µM came out at 10%.
In the case of `CN1CCC/C1=N\S(=O)(=O)c1ccc(NC(=O)c2ccco2)cc1` it was 4.56%; in that of `Cc1cc(S(=O)(=O)N2CCCc3cc(F)c(F)cc32)sc1C(=O)O`, -11.9%; in that of `CCc1nccn1C1CCCN(C(=O)c2ccc(N(C)C)nn2)C1` (stereo unspecified), 3.19%.
In the case of `COc1cc(CNCc2c(C)nn(C)c2N(C)C)ccn1` it was -9.48%; in that of `Cc1cc(-c2cnn(CCNC(=O)c3cc[nH]n3)c2C2CC2)on1`, -13.6%; in that of `N#Cc1cccc(CN2C[C@H](OCC3CCOCC3)[C@H]3COC[C@H]32)c1`, -0.82%.
In the case of `CCn1cc(S(=O)(=O)N2CCN(S(=O)(=O)c3ccc(Br)s3)CC2)c(C)n1` it was 4.64%; in that of `NC(=O)c1cnn2c1NCC(CNCCCc1ccccc1)C2` (stereo unspecified), -9.24%; in that of `CC(C(=O)Nc1cnn(CC(N)=O)c1)c1ccc(Cl)s1` (stereo unspecified), 10.9%.
With `COCc1nn(C)c2c1CCN(Cc1cnn(C)c1)C2`, the cytotoxicity at 10 µM is -4.37%.
In the case of `CN(C)C(=O)c1cc2c(s1)CCN(C(=O)CCCN1CCCCC1)C2` it was -41.4%.
For the compound `CC(C)CN1CC(O)CN(S(=O)(=O)c2ccccc2)CC1=O` (stereo unspecified), the cytotoxicity at 10 µM is 1.74%.
In the case of `CNC(=O)CC1CC2(CCN(Cc3nccs3)CC2)c2ccccc21` (stereo unspecified) it was -15%; in that of `O=C(c1cnccn1)N1C[C@H]2CC[C@@H](C1)N(S(=O)(=O)c1cccnc1)C2`, -2.03%; in that of `c1csc(C(CNCc2cccc3c2OCO3)N2CCOCC2)c1` (stereo unspecified), -44.4%.
In the case of `Cn1ncc2c(N3CCC(CC(=O)N4CCCC4)CC3)ncnc21`, the cytotoxicity at 10 µM was 4.19%.
In the case of `CNc1nc(CNC(=O)Nc2cccc(C)c2Cl)cs1` it was -9.04%; in that of `COCCOc1ccc(S(=O)(=O)Nc2cccc(O)c2F)cc1C`, 27.7%; in that of `O=C(N[C@@H]1CN(Cc2ccccc2)C[C@@H]2CCCO[C@@H]21)C1CC1`, -6.12%.
In the case of `Cc1nnc(CCNC(=O)C(c2ccc(F)cc2)N(C)C)[nH]1` (stereo unspecified) it was -5.96%; in that of `O=S(=O)(NCCC(O)c1cccs1)c1ccccc1` (stereo unspecified), -3.82%; in that of `CC(Cc1cccs1)C(=O)NCc1cccc(N2CCCC2=O)c1` (stereo unspecified), 2.4%.
As to `CC(c1ccco1)N(C(=O)c1cc2c([nH]c1=O)CCCC2=O)C1CC1` (stereo unspecified), the cytotoxicity at 10 µM was -3.21%.
For the compound `CNC(=O)C1CCCN(C(=O)c2ccccc2-n2cc(CN)cn2)C1` (stereo unspecified), the cytotoxicity at 10 µM is -2.3%.
In the case of `CCN(CC1CCOC1)C(=O)c1ccn(-c2ccc(OC)cc2)n1` (stereo unspecified) it was -4.19%; in that of `c1cnc(N2CCO[C@H]3[C@H](OCCN4CCOCC4)CC[C@@H]32)nc1`, -10.2%; in that of `CN(Cc1ccc(Cl)s1)C1CCCN(c2cccnn2)C1` (stereo unspecified), -4.27%.
Turning to `O=C(NCc1ccncc1)C1CN(c2nc3ccccc3s2)CCN1` (stereo unspecified), the cytotoxicity at 10 µM is -105%.
In the case of `Cn1cc(Cl)cc1C(=O)N1CCN(Cc2ccsc2)CC1` it was -2.86%; in that of `NC(=O)CC1CCN(Cc2ccccc2OCC(F)(F)F)CC1`, -0.535%.
In the case of `CC1CN(C(=O)c2ccnc(OCCN(C)C)c2)c2ccccc21` (stereo unspecified), the cytotoxicity at 10 µM is -0.343%.
With `CCN(CC)CCNc1c(-c2ccccc2)c(=O)c1=O`, the cytotoxicity at 10 µM is -0.686%.
In the case of `Cc1nc(C)n(CC2CN(CCCOc3ccccc3C)CCO2)n1` (stereo unspecified) it was 5.63%; in that of `CN(Cc1ccsc1)C(=O)c1nc(N2CCCC2)ncc1Cl`, -45.5%.
As to `CN(CCn1ccc2ccccc21)C(=O)Cc1n[nH]c(=O)[nH]1`, the cytotoxicity at 10 µM was -16.4%.
For `CCNc1nc(N(C)C)nc(-n2cnc(SC)n2)n1`, the cytotoxicity at 10 µM was 2.22%.
Take `CCn1cc(SCC(=O)N2CCCC(O)(CO)C2)c2ccccc21` (stereo unspecified): the cytotoxicity at 10 µM was found to be 6.37%.
`O=C(COc1ccc(Cl)cc1)NCc1nncn1C1CC1`: the cytotoxicity at 10 µM amounted to 7.67%.
On to `CC(=O)NCCCc1ncnn1-c1cccc(Cl)c1`, for which the cytotoxicity at 10 µM was 0.254%.
In the case of `CCOCC1CCN(C(=O)C(c2c(F)cccc2F)N(C)C)CC1` (stereo unspecified) it was -3.12%; in that of `Cc1ncc(CNC(=O)NCC(C)Oc2ccccc2F)s1` (stereo unspecified), -7.16%; in that of `Cc1cc(C[S+]([O-])CC(=O)NCc2cccc(Cl)c2)no1` (stereo unspecified), -1.56%.
In the case of `O=C(CCc1ccc(Br)cc1)NCc1nnc[nH]1` it was 0.163%.
Take `Cc1nnc(SCC(=O)N2CCC3(CC2)c2ccccc2CC3O)o1` (stereo unspecified): the cytotoxicity at 10 µM was -20.7%.
`CCc1noc(C(C)N2CCC(C)CC2)n1` (stereo unspecified): the cytotoxicity at 10 µM is -7.6%.
In the case of `Fc1cnc(N2CC3(CCN(Cc4ccsc4)C3)C2)nc1` it was -84.4%; in that of `Cc1nn(C)c2nc(NCCOCCO)sc12`, -5%.
As for `CC(C)NC(=O)c1ccc(NC(=O)NC(C)c2ccccn2)cc1` (stereo unspecified), the cytotoxicity at 10 µM was 9.44%.
For the compound `CNC(=O)C1CCN(C(=O)NCc2ccc(-c3ccn[nH]3)cc2)CC1`, the cytotoxicity at 10 µM was -4.22%.
As for `CC(C)CC(=O)N1CC[C@@H]2[C@H](CC1)N(Cc1cccnc1)CCS2(=O)=O`, the cytotoxicity at 10 µM came to 0.238%.
Turning to `COCCN1CCN(CC(O)c2ccc(OC(F)(F)F)cc2)CC1` (stereo unspecified), the cytotoxicity at 10 µM is -22.1%.
For `Cc1occc1CNC(=O)C1(C)CCCN1C(=O)c1ccccc1` (stereo unspecified), the cytotoxicity at 10 µM was -9.34%.
In the case of `O=c1[nH]nc(SCC2CCCCO2)n1C1CC1` (stereo unspecified) it was 2.14%; in that of `CC1CN(C)CCN1C(=O)c1cnn(-c2ccc(Cl)cc2)c1` (stereo unspecified), -22.7%.
Regarding `Cc1cc(C)n(CCNC(=O)c2cc(C3CC3)n[nH]2)n1`, the cytotoxicity at 10 µM came out at 7.39%.
`CNC(=O)c1ccc(-c2ccc(CNC(=O)COC)cc2)nc1C`: the cytotoxicity at 10 µM is -5.52%.
In the case of `NC(=O)C1CCN(C(=O)CCSCc2ccc(Cl)c(Cl)c2)CC1` it was -1.35%; in that of `CCN(C(=O)c1cccc2c1OCO2)c1ccc(Br)cn1`, 3.44%.
For the compound `O=C1c2cc(Br)cc(Br)c2OCC1(CN1CCCC1)CN1CCCC1`, the cytotoxicity at 10 µM was -7.83%.
Consider `CN(C)[C@@H]1CN(Cc2cccnc2)C[C@H]1c1cn(C)c2ccccc12`, for which the cytotoxicity at 10 µM was 1.44%.
Turning to `Cc1noc2ncc(S(=O)(=O)Nc3cc(CC(C)(C)C)[nH]n3)cc12`, the cytotoxicity at 10 µM was 5.55%.
In the case of `Cc1ccc(C(=O)NCC(c2cnn(C)c2)N(C)C)c(O)c1` (stereo unspecified) it was -7.93%; in that of `CC(C)N(C)C(=O)C1CSCN1S(=O)(=O)c1cccs1` (stereo unspecified), -5.96%; in that of `CS(=O)(=O)N1CCO[C@H]2[C@@H](Oc3ncccc3F)CC[C@@H]21`, -2.54%.
In the case of `O=C(CCNC(=O)c1ccoc1)NCc1ccccc1F` it was 1.76%.
In the case of `Cc1noc(C)c1C(=O)N1CCSc2ccc(Cl)cc21` it was -108%; in that of `CCNc1cc2c(nn1)CCN(C(=O)CC1CCCC1)C2`, -3.87%.
In the case of `COC(=O)CCNC(=O)C1CC(=O)N(C2CCCC2)C1` (stereo unspecified), the cytotoxicity at 10 µM was -22.9%.
Take `COCCNC(=O)Cn1ccc2cccc(OC)c21`: the cytotoxicity at 10 µM was -45.8%.
In the case of `O=C(Cc1cccs1)N1CCc2nnc(COc3cncnc3)n2CC1` it was 8.61%.
